Series [1] concerns ABHD6. The conditions noted are these: read-out: IC50 ABHD6; activity-based protein profiling (ABPP) assay; ref 22b; cited from earlier work.
Series [2] has as its target T1, hMGL (Homo sapiens, UniProt Q99685).
T1 sequence (Q99685 1-303): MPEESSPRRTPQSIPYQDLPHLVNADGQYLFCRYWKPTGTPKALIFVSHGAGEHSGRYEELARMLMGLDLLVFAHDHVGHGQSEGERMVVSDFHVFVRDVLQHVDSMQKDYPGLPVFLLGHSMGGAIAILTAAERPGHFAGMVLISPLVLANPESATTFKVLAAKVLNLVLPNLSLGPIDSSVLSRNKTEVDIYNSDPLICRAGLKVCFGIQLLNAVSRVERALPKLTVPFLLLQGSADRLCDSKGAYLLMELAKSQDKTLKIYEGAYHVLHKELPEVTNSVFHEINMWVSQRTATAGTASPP
In words: Fluorescence-based hMGL inhibition counterscreen. Type of series: biochemical. The conditions noted are these: for hMGL inhibition, result in words: inactive tested at 1uM.

The target in series [3] is T2, hFAAH (Homo sapiens, UniProt O00519).
T2 sequence (O00519 1-579): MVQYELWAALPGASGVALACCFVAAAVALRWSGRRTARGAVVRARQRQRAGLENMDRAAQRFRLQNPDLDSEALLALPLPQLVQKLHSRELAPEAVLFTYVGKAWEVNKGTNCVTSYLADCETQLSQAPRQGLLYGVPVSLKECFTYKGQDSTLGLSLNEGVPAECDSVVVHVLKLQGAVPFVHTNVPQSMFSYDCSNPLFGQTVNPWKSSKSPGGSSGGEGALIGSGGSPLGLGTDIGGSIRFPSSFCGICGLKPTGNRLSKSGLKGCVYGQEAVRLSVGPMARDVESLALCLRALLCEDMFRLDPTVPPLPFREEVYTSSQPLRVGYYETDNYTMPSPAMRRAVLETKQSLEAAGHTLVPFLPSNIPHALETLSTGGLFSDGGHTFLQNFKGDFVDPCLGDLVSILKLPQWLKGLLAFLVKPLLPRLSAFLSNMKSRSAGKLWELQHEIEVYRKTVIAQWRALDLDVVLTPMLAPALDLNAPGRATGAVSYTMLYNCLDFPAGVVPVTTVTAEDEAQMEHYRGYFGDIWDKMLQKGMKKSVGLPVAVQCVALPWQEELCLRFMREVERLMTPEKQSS
The series is described as follows: Fluorescence-based hFAAH inhibition counterscreen. The conditions noted are these: for hFAAH inhibition, result in words: inactive tested at 1uM. Format: biochemical. Background: The purpose of a counterscreen is to sort out artefacts and off-target activity.

Series [4] concerns the target T3, hABHD6 (Homo sapiens, UniProt Q9BV23).
T3 sequence (Q9BV23 1-337): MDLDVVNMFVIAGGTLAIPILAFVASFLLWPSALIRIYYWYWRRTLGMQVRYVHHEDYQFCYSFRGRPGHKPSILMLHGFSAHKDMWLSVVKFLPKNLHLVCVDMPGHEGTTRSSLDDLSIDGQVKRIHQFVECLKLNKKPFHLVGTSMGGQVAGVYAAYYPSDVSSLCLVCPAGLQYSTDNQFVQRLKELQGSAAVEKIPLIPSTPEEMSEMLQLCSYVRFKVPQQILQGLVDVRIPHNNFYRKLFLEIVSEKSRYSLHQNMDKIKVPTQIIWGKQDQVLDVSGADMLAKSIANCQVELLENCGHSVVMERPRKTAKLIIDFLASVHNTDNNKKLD
In words: Fluorescence-based hABHD6 inhibition assay. Format: biochemical. The conditions noted are these: for fold loss in potency for ABHD6: versus the comparator analog named in the text; for inhibition at 10 µM: read-out: % inhibition hABHD6; for hABHD6 inhibition, result in words: words in table or text, table footnote c: inactive tested at 1uM.

Series [5] can be described thus: Metabolic stability in human liver microsomes. Format: in vitro ADME. The conditions noted are these: NADPH. Put shortly:
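Inhibitor pre-incubated at 37 °C with liver microsomal protein of the given species. Reaction started with NADPH, or buffer as control. Proteins precipitated, then parent remaining measured by LC-MS/MS in SRM mode to give t1/2.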
(Liver microsomes are a subcellular fraction often used to study metabolism.)

The nature of series [6]: Cassette pharmacokinetics in brain and plasma, male CD-1 mice. Format: in vivo, mouse. The conditions noted are these: for concentration at 15 min: iv; for concentration at 30 min / concentration at 60 min: po. In short, it runs like this:
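Male CD-1 mice (25–30 g), cassette dosing: single iv dose of 2 mg/kg and oral dose of 8 mg/kg per compound. Plasma and brain taken 15 min after iv, and 30 and 60 min after oral dosing, n = 3 per time point. Flash-frozen tissue extracted and quantified by LC-MS/MS (SRM) with internal standards.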

For series [7], the system named is rat retina (AMPA excitotoxicity). The conditions noted are these: cited from earlier work.
Setting [8] is: read-out: IC50 (nM) ± SEM hMGL, triplicate, eight concentrations.
Where [9] appears, read: male, CD-1, mouse, brain, 8 mg/kg.
Setting [10] is: male, CD-1, mouse, plasma, 8 mg/kg.

Entries after “also recorded” stand apart in the source; their conditions may differ. Where two headings read alike, the source gives them in different places.

The values below come from PMC8898323 (ChemMedChem, 2021).

A word on the IC50: it is the concentration that gives 50% inhibition. For the molecule `CN(Cc1cccc(-c2ccncc2)c1)C(=O)Oc1ccc(-c2ccc(C(N)=O)cc2)cc1` [WWL70], in series [1], the IC50 is […].
For the molecule `CN(C1CN(C(=O)OC(C(F)(F)F)C(F)(F)F)C1)C(c1ccc(F)cc1)c1ccc(F)cc1` [9d, 1,1,1,3,3,3-Hexafluoropropan-2-yl 3-((bis(4-fluorophenyl)methyl) (methyl)amino) azetidine-1-carboxylate], in series [2] (setting [8]), the IC50 came to 83.5 ± 1.8 nM. Further, the “hFAAH inhibition, result in words” value in series [3] was “inactive”.
`O=C(OC(C(F)(F)F)C(F)(F)F)N1CC(OC(c2ccc(F)cc2)c2ccc(F)cc2)C1` [6b, 1,1,1,3,3,3-Hexafluoropropan-2-yl 3-(bis(4-fluorophenyl)methoxy)azetidine-1-carboxylate]: the “fold loss in potency for ABHD6” value in series [4] is on record as “about 2 fold”. Also, the IC50 in series [2] is 6.4 ± 1.5 nM. The “hFAAH inhibition, result in words” value in series [3] was “inactive”.
For the molecule `CC1(C)C2C(=O)N(OC(=O)N3CCc4c(Br)cccc4C3)C(=O)C21` (centres unmarked) [25b, 6,6-Dimethyl-2,4-dioxo-3-azabicyclo[3.1.0]hexan-3-yl 5-bromo-3,4-dihydro isoquinoline-2(1H)-carboxylate], the “fold loss in potency for ABHD6” value in series [4] stood at 2 fold. The “hMGL inhibition, result in words” value in series [2] was “inactive”. Moreover, the “hFAAH inhibition, result in words” value in series [3] was “inactive”.
As to `O=C(OC(C(F)(F)F)C(F)(F)F)N1CCc2ccccc2C1` [14a, 1,1,1,3,3,3-Hexafluoropropan-2-yl 3,4-dihydroisoquinoline-2(1H)-carboxylate], in series [2], the “hMGL inhibition, result in words” value is “lacked activity; also recorded: inactive”. For the same molecule, the “hFAAH inhibition, result in words” value in series [3] is “lacked activity; also recorded: inactive^c”.
A word on the inhibition: it is how much of the control response was suppressed. For `N#Cc1cccc(OC(=O)N2CC(OC(c3ccc(F)cc3)c3ccc(F)cc3)C2)c1` [5a, 3-Cyanophenyl 3-(bis(4-fluorophenyl)methoxy)azetidine-1-carboxylate], the “fold loss in potency for ABHD6” value in series [4] was “about 2 fold”. The same molecule gave an IC50 in series [2] of 66.1 ± 2.4 nM. Further, in series [3] (read-out: % inhibition hFAAH), the inhibition at 0.1 µM turned out to be 33%.
For the molecule `O=C(OC(C(F)(F)F)C(F)(F)F)N1Cc2ccc(OCCN3CCCCC3)cc2C1` [22j, 1,1,1,3,3,3-Hexafluoropropan-2-yl 5-(2-(piperidin-1-yl)ethoxy)isoindoline-2-carboxylate], the “hMGL inhibition, result in words” value in series [2] is “inactive”. In addition, in series [3] (read-out: % inhibition hFAAH), the inhibition at 1 µM is 71%.
One may read the Kp as the ratio of the level in a tissue or fluid to that in plasma or blood. In general, bioavailability refers to the share of a dose that reaches the circulation, judged against a reference dose that is usually intravenous. A high value points to good availability. On to `O=C(OC(C(F)(F)F)C(F)(F)F)N1Cc2ccc(OCCN3CCOCC3)cc2C1` [22f, 1,1,1,3,3,3-Hexafluoropropan-2-yl 5-(2-morpholinoethoxy)isoindoline-2-carboxylate], for which, in series [2], the “hMGL inhibition, result in words” value is “inactive”. Also, the “hFAAH inhibition, result in words” value in series [3] was “inactive^f”. For the same molecule, the “Microsomes t1/2 min Human” value in series [5] is given as “most stable”. Also, the “brain permeability, result in words” value in series [6] (comparing brain and plasma levels after iv administration at 15 min) is reported as “brain permeable”. Moreover, in series [6] (male, CD-1, mouse, brain, intravenous, 2 mg/kg), the Kp at 15 min was found to be 1.2. For the same molecule, the concentration at 15 min was 735 ± 56 ng/g in series [6] (male, CD-1, mouse, brain, 2 mg/kg) and 633 ± 46 ng/mL in series [6] (male, CD-1, mouse, plasma, 2 mg/kg). For the same molecule, the concentration at 30 min came out at 248 ± 89 ng/g in series [6] (setting [9]) and 180 ± 72 ng/mL in series [6] (setting [10]). The results for the concentration at 60 min in series [6] (setting [9]) and in series [6] (setting [10]) were 227 ± 95 ng/g and 140 ± 31 ng/mL, respectively. For the same molecule, in series [6] (male, CD-1, mouse, plasma, oral, 8 mg/kg), the bioavailability amounted to 28%. Further, the AMPA-induced glia activation entry in series [7] (rat retina) is given as “attenuated”. Besides, the retina neuroprotection entry in series [7] (rats, AMPA excitotoxicity) is on record as “dose-dependent retina neuroprotection”.
In the case of `O=C(OC(C(F)(F)F)C(F)(F)F)N1CC(C(c2ccccc2)c2ccccc2)C1` [10d, 1,1,1,3,3,3-Hexafluoropropan-2-yl 3-benzhydrylazetidine-1-carboxylate], in series [4], the inhibition at 10 µM was determined as 37% and the “hABHD6 inhibition, result in words” value was “practically inactive”. In series [2] (setting [8]), the IC50 was found to be 348 ± 7.5 nM. In series [3], the “hFAAH inhibition, result in words” value was “inactive”.
Regarding `O=C(O[C@H](CO)C(F)(F)F)N1CCc2c(Br)cccc2C1` [14j, (R)-1,1,1-trifluoro-3-hydroxypropan-2-yl 5-bromo-3,4-dihydroisoquinoline-2(1H)-carboxylate], in series [4], the inhibition at 10 µM was determined as 35% and the “hABHD6 inhibition, result in words” value is “practically inactive”. Besides, in series [2], the “hMGL inhibition, result in words” value is “inactive”. Moreover, the “hFAAH inhibition, result in words” value in series [3] is “inactive”.
